Results from ChEMBL document CHEMBL5715951, “Synergistic Reactivation of Latent HIV Expression by Ingenol-3-Angelate, PEP005, Targeted NF-kB Signaling in Combination with JQ1 Induced p-TEFb Activation” (PLoS Pathog, 2015).
The source made the active and inactive calls. The calls are words filed in the database; no cut-off is given here.

Key:
[1] = tested on: J-Lat A1; experiment: Anti retroviral activity against PEP005 treated human J-Lat A1 cells harboring a single copy of latent HIV LTR assessed as HIV reactivation at 2 uM followed by 6 nM of PEP005 incubated for 24 hrs by flow cytometry analysis; format: functional, cell-based
How it was run: (§1)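 J-Lat A1 cells (RPMI1640, 10% FBS, 37°C, 5% CO2) exposed to 2 μM agent alone or combined with 6 nM PEP005 for 24 h; percentage of GFP-expressing cells by flow cytometry; Bliss independence model for synergy; ≥3 independent experiments in triplicate.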

[2] = tested on: J-Lat A1; experiment: Anti retroviral activity against PEP005 treated human J-Lat A1 cells harboring a single copy of latent HIV LTR assessed as HIV reactivation at 2 uM incubated for 24 hrs by flow cytometry analysis; format: functional, cell-based; how it was run: as §1
[3] = tested on: U1; experiment: Anti retroviral activity against PEP005 treated human U1 cells harbouring complete HIV genomes with Tat gene mutation assessed as fold increase in HIV reactivation at 2 uM followed by 6 nM of PEP005 incubated for 24 hrs by flow cytometry analysis; format: functional
[4] = tested on: J-Lat A1; experiment: Anti retroviral activity against human J-Lat A1 cells harboring a single copy of latent HIV LTR assessed as HIV reactivation at 2 uM incubated for 24 hrs by flow cytometry analysis; format: functional, cell-based
How it was run: (§2)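 J-Lat A1 cells (single latent LTR-GFP copy) treated 24 h at fixed levels (10 nM PEP005, 500 nM SAHA, 2 μM JQ1/GSK343/Prostratin, 10 ng/ml TNF, 5 ng/ml PMA); percentage GFP-positive cells by flow cytometry.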

[5] = Inhibition of PKCtheta/PKCdelta in HIV infected human J-Lat A cells assessed as reduction of PEP005 induced disruption of HIV latency treated at 2.5 nM relative to control; set-up: species or system J-Lat A1; scale not given: the % may be the effect or the level left; conditions: condition hiv infection
[6] = tested on: J-Lat A1; experiment: Anti retroviral activity against human J-Lat A1 cells harboring a single copy of latent HIV LTR assessed as HIV reactivation at 5 ng/ml incubated for 24 hrs by flow cytometry analysis; format: functional, cell-based; how it was run: as §2
[7] = tested on: J-Lat A1; experiment: Anti retroviral activity against human J-Lat A1 cells harboring a single copy of latent HIV LTR assessed as HIV reactivation at 500 nM incubated for 24 hrs by flow cytometry analysis; format: functional, cell-based; how it was run: as §2
[8] = tested on: J-Lat A1; experiment: Induction of PKC/NF-Kappa B pathway in human J-Lat A1 cells assessed as upregulation of PKC alpha at 12 nM upto 6 hrs by Western blotting analysis; format: cell-based
How it was run: (§3)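 One million J-Lat A1 cells incubated with 12 nM PEP005 up to 6 h; RIPA extracts with protease/phosphatase inhibitors; immunoblots for PKC isoforms, phospho-PKCδ/θ, NF-κB/p65 and phospho-IκBα (Ser32), β (Thr19/Ser23), ε (Ser18/22); band intensities by densitometry, three independent experiments.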

[9] = tested on: CD4+ T cell; experiment: Induction of pro-inflammatory cytokine IFN-gamma expression in human CD4+ T cells at 6 to 12 nM for 24 to 72 hrs by RT-qPCR analysis; format: functional, cell-based; conditions: dose 6-12 nM, time 24-72 hrs
How it was run: (§4)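 CD4+ T cells from healthy HIV-negative donors treated with 6 or 12 nM PEP005 for 24 or 72 h; TNF-α, IFN-γ, IL-2 and IL-6 mRNA quantified by RT-qPCR normalized to GAPDH.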

[10] = tested on: J-Lat A1; experiment: Anti retroviral activity against human J-Lat A1 cells harboring a single copy of latent HIV LTR assessed as HIV reactivation by flow cytometry analysis; format: functional, cell-based; conditions: dose 2-40 nM
How it was run: (§5)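 J-Lat A1 cells exposed to PEP005 over 2–40 nM for 24 h; HIV reactivation as GFP expression by flow cytometry, fold versus untreated; viability by Live/Dead dye staining, flow cytometry.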

[11] = tested on: J-Lat A1; experiment: Induction of PKC/NF-Kappa B pathway in human J-Lat A1 cells assessed as upregulation of PKC delta at 12 nM at 1 hr by Western blotting analysis; format: cell-based; how it was run: as §3
[12] = target: T1, Inhibitor of nuclear factor kappa-B kinase subunit beta (Homo sapiens) (UniProt O14920); experiment: Induction of IkappaB beta phosphorylation in human […] at 12 nM upto 6 hrs by Western blotting analysis; format: cell-based; conditions: J-Lat A1; how it was run: as §3
T1 sequence (whole entry): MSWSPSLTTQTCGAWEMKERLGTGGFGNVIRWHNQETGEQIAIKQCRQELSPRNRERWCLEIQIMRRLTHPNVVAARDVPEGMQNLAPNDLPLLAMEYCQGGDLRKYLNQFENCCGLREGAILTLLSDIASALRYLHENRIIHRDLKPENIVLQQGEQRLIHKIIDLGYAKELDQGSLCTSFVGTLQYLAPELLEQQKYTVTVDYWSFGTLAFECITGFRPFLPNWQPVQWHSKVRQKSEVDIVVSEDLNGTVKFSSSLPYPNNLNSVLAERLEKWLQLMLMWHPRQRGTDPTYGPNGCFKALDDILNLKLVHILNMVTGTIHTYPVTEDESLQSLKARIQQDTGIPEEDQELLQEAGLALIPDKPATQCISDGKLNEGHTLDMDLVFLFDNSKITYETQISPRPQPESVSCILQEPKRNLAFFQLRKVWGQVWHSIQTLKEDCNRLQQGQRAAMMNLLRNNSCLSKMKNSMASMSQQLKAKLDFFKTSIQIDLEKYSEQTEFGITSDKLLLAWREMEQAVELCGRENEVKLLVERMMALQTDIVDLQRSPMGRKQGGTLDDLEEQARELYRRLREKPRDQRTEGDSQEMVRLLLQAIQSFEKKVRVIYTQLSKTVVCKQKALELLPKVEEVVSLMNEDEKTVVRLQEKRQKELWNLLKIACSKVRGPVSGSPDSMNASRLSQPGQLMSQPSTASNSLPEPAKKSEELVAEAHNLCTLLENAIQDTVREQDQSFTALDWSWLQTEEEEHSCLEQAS

[13] = Binding affinity of NFkappa B to HIV LTR in human J-Lat A1 cells assessed as reduction in compound induced fold increase at 12 nM in presence of PKC inhibitor by ChIP-qPCR analysis relative to control; set-up: scale not given: the % may be the effect or the level left; conditions: condition hiv infection
How it was run: (§6)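 ChIP-qPCR on J-Lat A1 cells, 1x10^6 per sample, given 12 nM PEP005 with or without a PKCδ/θ inhibitor. Cells fixed in 1% formaldehyde and lysed in SDS/EDTA/Tris pH 8.1 buffer with protease inhibitors. Chromatin sonicated to 200–1500 bp. Immune complexes taken on protein A/G-agarose for 45 min, then reverse cross-linked overnight. NF-κB/p65 binding at HIV LTR read by SYBR qPCR. Data from at least 3 independent experiments in triplicate.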

[14] = tested on: J-Lat A1; experiment: Anti retroviral activity against human J-Lat A1 cells harboring a single copy of latent HIV LTR assessed as HIV reactivation at 10 nM incubated for 24 hrs by flow cytometry analysis; format: functional, cell-based; how it was run: as §2
[15] = Cytotoxicity against human CD4+ T cells assessed as change in CD38 expression at 12 nM for 24 hrs by RT-qPCR analysis; format: toxicity, cell-based; conditions: cd4+ t cell, 0.012 µM
How it was run: (§7)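 CD4+ T cells purified from uninfected donors, treated 24 h with 12 nM; total RNA extracted and CD38, CD69, CD25 and HLA-DR transcripts measured by RT-qPCR.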

[16] = tested on: J-Lat A1; experiment: Cytotoxicity against human J-Lat A1 cells harboring a single copy of latent HIV LTR assessed as cell viability at 2 to 40 nM by Live/Dead dye staining assay; format: functional, cell-based; conditions: dose 2-40 nM; how it was run: as §5
[17] = Binding affinity of NFkappa B to HIV LTR in human J-Lat A1 cells assessed as fold increase at 12 nM by ChIP-qPCR analysis; conditions: condition hiv infection; how it was run: as §6
[18] = tested on: U1; experiment: Anti retroviral activity against human U1 cells harbouring HIV genomes with Tat gene mutation assessed as fold increase in HIV reactivation at 6 nM by flow cytometry analysis; format: functional
[19] = Cytotoxicity against human CD4+ T cells assessed as change in CD25 expression at 12 nM for 24 hrs by RT-qPCR analysis; format: toxicity, cell-based; conditions: cd4+ t cell, 0.012 µM; how it was run: as §7
[20] = tested on: CD4+ T cell; experiment: Induction of pro-inflammatory cytokine TNF-alpha expression in human CD4+ T cells at 6 to 12 nM for 24 to 72 hrs by RT-qPCR analysis; format: functional, cell-based; conditions: dose 6-12 nM, time 24-72 hrs; how it was run: as §4
[21] = Cytotoxicity against human CD4+ T cells assessed as change in CD69 expression at 12 nM for 24 hrs by RT-qPCR analysis; format: toxicity, cell-based; conditions: cd4+ t cell, 0.012 µM; how it was run: as §7
[22] = tested on: U1; experiment: Induction of cell cycle arrest in human U1 cells assessed as accumulation of cells at S phase at 12 nM for 24 hrs BrdU ELISA analysis; format: functional, cell-based
How it was run: (§8)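 U1, J-Lat A1 or healthy-donor CD4+ T cells treated 24 h with 12 nM PEP005; S-phase progression by BrdU incorporation ELISA; doxorubicin […] positive control.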

[23] = Induction of PKCtheta/PKCdelta phosphorylation at Ser676/Ser643 in human J-Lat A1 cells assessed as fold change measured after 30 mins; conditions: condition hiv infection, 0.5 h
[24] = tested on: J-Lat A1; experiment: Induction of cell cycle arrest in human J-Lat A1 cells assessed as accumulation of cells at S phase at 12 nM for 24 hrs BrdU ELISA analysis; format: functional, cell-based; how it was run: as §8
[25] = tested on: CD4+ T cell; experiment: Induction of cell cycle arrest in human CD4+ T cells assessed as accumulation of cells at S phase at 12 nM for 24 hrs BrdU ELISA analysis; format: functional, cell-based; how it was run: as §8
[26] = tested on: CD4+ T cell; experiment: Induction of pro-inflammatory cytokine IL-6 expression in human CD4+ T cells at 6 to 12 nM for 24 to 72 hrs by RT-qPCR analysis; format: functional, cell-based; conditions: dose 6-12 nM, time 24-72 hrs; how it was run: as §4
[27] = Anti retroviral activity against human J-Lat A1 cells harboring a single copy of latent HIV LTR assessed as fold increase in HIV reactivation at 20 nM by flow cytometry analysis; format: functional; how it was run: as §5
[28] = tested on: J-Lat A1; experiment: Effect on NF kappaB/p65 expression in human […] at 12 nM upto 6 hrs by Western blotting analysis; format: functional, cell-based; how it was run: as §3
[29] = tested on: J-Lat A1; experiment: Induction of PKC/NF-Kappa B pathway in human J-Lat A1 cells assessed as upregulation of PKC theta at 12 nM upto 6 hrs by Western blotting analysis; format: cell-based; how it was run: as §3
[30] = tested on: CD4+ T cell; experiment: Induction of pro-inflammatory cytokine IL-2 expression in human CD4+ T cells at 6 to 12 nM for 24 to 72 hrs by RT-qPCR analysis; format: functional, cell-based; conditions: dose 6-12 nM, time 24-72 hrs; how it was run: as §4
[31] = tested on: J-Lat A1; experiment: Induction of PKC/NF-Kappa B pathway in human J-Lat A1 cells assessed as upregulation of PKC mu/D at 12 nM upto 6 hrs by Western blotting analysis; format: cell-based; how it was run: as §3
[32] = Inhibition of PKCtheta/PKCdelta in HIV infected human J-Lat A cells assessed as reduction of HIV latent reactivation treated at 6 nM in presence of PKC inhibitor relative to control; set-up: species or system J-Lat A1; scale not given: the % may be the effect or the level left; conditions: condition hiv infection
How it was run: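 J-Lat A1 cells got 6 nM PEP005 together with 1, 2 or 5 μM PKCθ/δ inhibitor. HIV reactivation was read as GFP expression by RT-qPCR against PEP005-only cells. Data from at least 3 independent experiments in triplicate.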

Structure (SMILES): Cc1sc2c(c1C)C(c1ccc(Cl)cc1)=N[C@@H](CC(=O)OC(C)(C)C)c1nnc(C)n1-2
- Activity [1]: Active
- Activity [2]: Active
- fold change (FC) [3]: 250
- Activity [4]: Active

Structure (SMILES): Cc1ccc(S(=O)(=O)/C=C/C#N)cc1
- Activity [5]: 50%

Structure (SMILES): CC(=O)O[C@@]12C[C@@H](C)[C@@]3(O)[C@@H](C=C(CO)C[C@]4(O)C(=O)C(C)=C[C@@H]34)[C@@H]1C2(C)C
- Activity [4]: Active

Structure (SMILES): CCCCCCCCCCCCCC(=O)O[C@@H]1[C@@H](C)[C@@]2(O)[C@@H](C=C(CO)C[C@]3(O)C(=O)C(C)=C[C@@H]23)[C@@H]2C(C)(C)[C@]12OC(C)=O
- Activity [6]: Active

Structure (SMILES): CCCc1cc(C)[nH]c(=O)c1CNC(=O)c1cc(-c2ccnc(N3CCN(C)CC3)c2)cc2c1cnn2C(C)C
- Activity [1]: Active
- Activity [4]: inactive

Structure (SMILES): O=C(CCCCCCC(=O)Nc1ccccc1)NO
- Activity [7]: Active

Structure (SMILES): C/C=C(/C)C(=O)O[C@H]1C(C)=C[C@]23C(=O)[C@@H](C=C(CO)[C@@H](O)[C@]12O)[C@H]1[C@@H](C[C@H]3C)C1(C)C [INGENOL MEBUTATE]
- Activity [8]: inactive
- Activity [9]: inactive
- Activity [10]: Dose-Dependent Effect
- Activity [11]: Active
- Activity [12]: inactive
- Activity [13]: >70%
- Activity [14]: Active
- Activity [15]: Non-Toxic
- Activity [16]: inactive
- fold change (FC) [17]: 6
- fold change (FC) [18]: 25
- Activity [19]: Non-Toxic
- Activity [20]: inactive
- Activity [21]: Non-Toxic
- Activity [22]: inactive
- fold change (FC) [23]: 2
- Activity [24]: inactive
- Activity [25]: inactive
- Activity [26]: inactive
- fold change (FC) [27]: 7
- Activity [28]: inactive
- Activity [29]: inactive
- Activity [30]: inactive
- Activity [31]: inactive
- Activity [32]: >65%
